Reference: ChEMBL document CHEMBL5236549, “Discovery of 2-Sulfinyl-Diazabicyclooctane Derivatives, Potential Oral β-Lactamase Inhibitors for Infections Caused by Serine β-Lactamase-Producing Enterobacterales” (J Med Chem, 2021)

Key:
Escherichia coli [1] = experiment: Antibacterial activity against Escherichia coli ATCC SR09613 assessed as reduction in bacterial growth by measuring minimum […] concentration incubated for 16 to 24 hrs by CLSI based two-fold serial dilution method; type: functional; conditions: time 16-24 hrs
Outline: (§1)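 MPC₁ by broth microdilution: twofold serial dilutions of inhibitor in cation-adjusted Mueller Hinton broth containing ceftibuten at 1 μg/mL. Inoculum about 5 × 10⁴ cfu/well final, set from OD625. Incubation at 35 °C for 16−20 h. […] N = 1.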

Klebsiella pneumoniae [2] = experiment: Antibacterial activity against Klebsiella pneumoniae ATCC SR201218 assessed as inhibition of bacterial growth incubated for 16 to 20 hrs by CLSI based two-fold serial dilution method
Klebsiella pneumoniae [3] = experiment: Antibacterial activity against Klebsiella pneumoniae ATCC BAA1705 assessed as inhibition of bacterial growth incubated for 16 to 20 hrs by CLSI based two-fold serial dilution method
Escherichia coli [4] = experiment: Antibacterial activity against Escherichia coli ATCC SR09613 assessed as inhibition of bacterial growth incubated for 16 to 20 hrs by CLSI based two-fold serial dilution method
Klebsiella pneumoniae [5] = experiment: Antibacterial activity against Klebsiella pneumoniae ATCC BAA1705 assessed as reduction in bacterial growth by measuring minimum potentiating concentration incubated for 16 to 20 hrs by CLSI based two-fold serial dilution method; conditions: time 16-20 hrs
Klebsiella pneumoniae [6] = experiment: Antibacterial activity against Klebsiella pneumoniae ATCC SR201218 assessed as reduction in bacterial growth by measuring minimum […] concentration incubated for 16 to 24 hrs by CLSI based two-fold serial dilution method; type: functional; conditions: time 16-24 hrs; outline: as §1
[7] = Inhibition of bacterial beta-lactamase CMY-2 using nitrocefin as substrate incubated for 20 mins; parameters: species or system Bacteria
Outline: (§2)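 Nitrocefin hydrolysis read by absorbance. Enzyme titrated to give about 0.2 absorbance change over the no-enzyme control. Enzyme added to nitrocefin (final 50 μg/mL) plus inhibitor, no preincubation, read after 20 min at 35 °C. IC50 is 50% reduction of hydrolysis. N = 1.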

Escherichia coli [8] = experiment: Antibacterial activity against Escherichia coli ATCC SR34100 assessed as inhibition of bacterial growth incubated for 16 to 20 hrs by CLSI based two-fold serial dilution method
[9] = Inhibition of bacterial beta-lactamase CTX-M-15 using nitrocefin as substrate incubated for 20 mins; parameters: species or system Bacteria
[10] = Inhibition of bacterial beta-lactamase KPC-2 using nitrocefin as substrate incubated for 20 mins; parameters: species or system Bacteria; outline: as §2
Escherichia coli [11] = experiment: Antibacterial activity against Escherichia coli ATCC SR34100 assessed as reduction in bacterial growth by measuring minimum […] concentration incubated for 16 to 24 hrs by CLSI based two-fold serial dilution method; type: functional; conditions: time 16-24 hrs; outline: as §1
[12] = Inhibition of bacterial beta-lactamase OXA-48 using nitrocefin as substrate incubated for 20 mins; parameters: species or system Bacteria; outline: as §2
[13] = Stability of the compound in phosphate buffer at pH 7.0 assessed as parent compound remaining at 40 degreeC measured after 16 hrs; type: physicochemical; conditions: read-out: Stability
Outline: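 Compound held in pH 7.0 phosphate buffer at 40 °C for 16 h; amount remaining reported as %.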

[14] = Stability in rat serum assessed as compound remaining at 5 micromol/L incubated for 30 mins by LC-MS/MS analysis; type: ADME, cell-free; conditions: dose 5 µmol/L, read-out: Stability
Outline: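 Pooled rat serum incubated with 5 μmol/L compound for 30 min at 37 °C, in duplicate; aliquot mixed with methanol, centrifuged, supernatant analysed by LC/MS/MS for % remaining.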

[15] = Total clearance in rat by LC-MS/MS analysis; type: ADME; conditions: in vivo

remaining at 16 h [13]	remaining at 0.5 h, 5 µM [14]	clearance [15]	SMILES	MPC (Escherichia coli [1])	MIC (Klebsiella pneumoniae [2])	MIC (Klebsiella pneumoniae [3])	MIC (Escherichia coli [4])	MPC (Klebsiella pneumoniae [5])	MPC (Klebsiella pneumoniae [6])	IC50 [7]	MIC (Escherichia coli [8])	IC50 [9]	IC50 [10]	MPC (Escherichia coli [11])	IC50 [12]
			N#CC[S@@+]([O-])[C@@H]1CC[C@@H]2CN1C(=O)N2O[C@H](F)C(=O)[O-].[Na+]	0.125 µg/mL	> 32 µg/mL	> 32 µg/mL	32 µg/mL	<0.031 µg/mL	2 µg/mL	96 nM	> 32 µg/mL	7 nM	39 nM	0.25 µg/mL	
			O=C([O-])[C@@H](F)ON1C(=O)N2C[C@H]1CC[C@H]2[S@+]([O-])CF.[Na+]	0.25 µg/mL	> 32 µg/mL	32 µg/mL	32 µg/mL	0.5 µg/mL	2 µg/mL	113 nM	32 µg/mL	6 nM	90 nM	0.25 µg/mL	
			CC(=O)NCC[S@@+]([O-])[C@@H]1CC[C@@H]2CN1C(=O)N2O[C@H](F)C(=O)[O-].[Na+]	0.063 µg/mL		> 32 µg/mL	> 32 µg/mL	0.25 µg/mL	8 µg/mL	101 nM	> 32 µg/mL	101 nM	7 nM	0.5 µg/mL	
			Nc1ncc(C[S@@+]([O-])[C@@H]2CC[C@@H]3CN2C(=O)N3O[C@H](F)C(=O)[O-])s1.[Na+]	0.5 µg/mL	> 32 µg/mL	> 32 µg/mL	> 32 µg/mL	0.25 µg/mL	4 µg/mL	41 nM	> 32 µg/mL	10 nM	88 nM	1 µg/mL	981 nM
			O=C([O-])[C@@H](F)ON1C(=O)N2C[C@H]1CC[C@H]2[S@+]([O-])Cc1c[nH]cn1.[Na+]	0.125 µg/mL	> 32 µg/mL	32 µg/mL	> 32 µg/mL	1 µg/mL	4 µg/mL	59 nM	32 µg/mL	8 nM	78 nM	1 µg/mL	
55%	39%	84.5 mL/min/kg	NS(=O)(=O)[C@@H]1CC[C@@H]2CN1C(=O)N2OC(F)(F)C(=O)O.[Na+]							1340 nM		104 nM	52 nM		
			O=C([O-])[C@@H](F)ON1C(=O)N2C[C@H]1CC[C@H]2[S@+]([O-])CCO.[Na+]	0.125 µg/mL	> 32 µg/mL		> 32 µg/mL	1 µg/mL	2 µg/mL	57 nM	> 32 µg/mL	16 nM	36 nM	0.5 µg/mL	
91%	78%	19.8 mL/min/kg	NS(=O)(=O)[C@@H]1CC[C@@H]2CN1C(=O)N2O[C@H](F)C(=O)[O-].[Na+]							1110 nM		249 nM	977 nM		
			O=C([O-])[C@@H](F)ON1C(=O)N2C[C@H]1CC[C@H]2[S@+]([O-])C[C@@H](O)CO.[Na+]	0.125 µg/mL	> 32 µg/mL	> 32 µg/mL	> 32 µg/mL	0.25 µg/mL	8 µg/mL	52 nM	> 32 µg/mL	10 nM	56 nM	1 µg/mL	
			NC(=O)C[S@@+]([O-])[C@@H]1CC[C@@H]2CN1C(=O)N2O[C@H](F)C(=O)[O-].[Na+]	0.125 µg/mL	> 32 µg/mL	32 µg/mL	32 µg/mL	0.063 µg/mL	4 µg/mL	57 nM	32 µg/mL	50 nM	35 nM	0.25 µg/mL	
			NCC[S@@+]([O-])[C@@H]1CC[C@@H]2CN1C(=O)N2O[C@H](F)C(=O)O.O=C(O)C(F)(F)F	0.5 µg/mL	> 32 µg/mL	> 32 µg/mL	> 32 µg/mL	<0.031 µg/mL	4 µg/mL	431 nM	> 32 µg/mL	159 nM	69 nM	0.125 µg/mL	
			NC(=O)/C(C[S@@+]([O-])[C@@H]1CC[C@@H]2CN1C(=O)N2O[C@H](F)C(=O)[O-])=N\O.[Na+] (stereo in doubt)	0.25 µg/mL	> 32 µg/mL	> 32 µg/mL	> 32 µg/mL	2 µg/mL	32 µg/mL	143 nM	> 32 µg/mL	70 nM	132 nM	2 µg/mL	
			O=C([O-])[C@@H](F)ON1C(=O)N2C[C@H]1CC[C@H]2[S@+]([O-])CCCO.[Na+]	0.063 µg/mL	> 32 µg/mL	> 32 µg/mL	> 32 µg/mL	0.5 µg/mL	2 µg/mL	39 nM	> 32 µg/mL	10 nM	38 nM	1 µg/mL	
			C[S@+]([O-])[C@@H]1CC[C@@H]2CN1C(=O)N2O[C@H](F)C(=O)[O-].[Na+]	0.5 µg/mL	> 32 µg/mL	32 µg/mL	32 µg/mL	0.125 µg/mL	2 µg/mL	655 nM	16 µg/mL	445 nM	443 nM	0.125 µg/mL	32600 nM
			NC(=O)OCC[S@@+]([O-])[C@@H]1CC[C@@H]2CN1C(=O)N2O[C@H](F)C(=O)[O-].[Na+]	0.125 µg/mL	> 32 µg/mL	> 32 µg/mL	> 32 µg/mL	1 µg/mL	4 µg/mL	64 nM	> 32 µg/mL	14 nM	27 nM	1 µg/mL	
			Cc1nnc(C[S@@+]([O-])[C@@H]2CC[C@@H]3CN2C(=O)N3O[C@H](F)C(=O)[O-])o1.[Na+]	0.125 µg/mL	> 32 µg/mL	> 32 µg/mL	> 32 µg/mL	1 µg/mL	4 µg/mL	36 nM	> 32 µg/mL	24 nM	16 nM	1 µg/mL	
17%		289 mL/min/kg	C[S@@+]([O-])[C@@H]1CC[C@@H]2CN1C(=O)N2OC(F)(F)C(=O)[O-].[Na+]							26 nM		5 nM	8 nM		
